Laboratory results from ChEMBL document CHEMBL3808298, “The combination of quinazoline and chalcone moieties leads to novel potent heterodimeric modulators of breast cancer resistance protein (BCRP/ABCG2)” (Eur J Med Chem, 2016).
The source made the active and inactive calls. The calls are words filed in the database; no cut-off is given here.

What was measured:
[1] = target: T1, Broad substrate specificity ATP-binding cassette transporter ABCG2 (Homo sapiens, UniProt Q9UNQ0); test: Inhibition of human C-terminal GFP-tagged ABCG2 expressed in MDCK2 cells using pheophorbide A as substrate preincubated for 20 mins followed by substrate addition measured after 120 mins by flow cytometry; type: cell-based, MDCK-II
T1 sequence (Q9UNQ0 whole entry): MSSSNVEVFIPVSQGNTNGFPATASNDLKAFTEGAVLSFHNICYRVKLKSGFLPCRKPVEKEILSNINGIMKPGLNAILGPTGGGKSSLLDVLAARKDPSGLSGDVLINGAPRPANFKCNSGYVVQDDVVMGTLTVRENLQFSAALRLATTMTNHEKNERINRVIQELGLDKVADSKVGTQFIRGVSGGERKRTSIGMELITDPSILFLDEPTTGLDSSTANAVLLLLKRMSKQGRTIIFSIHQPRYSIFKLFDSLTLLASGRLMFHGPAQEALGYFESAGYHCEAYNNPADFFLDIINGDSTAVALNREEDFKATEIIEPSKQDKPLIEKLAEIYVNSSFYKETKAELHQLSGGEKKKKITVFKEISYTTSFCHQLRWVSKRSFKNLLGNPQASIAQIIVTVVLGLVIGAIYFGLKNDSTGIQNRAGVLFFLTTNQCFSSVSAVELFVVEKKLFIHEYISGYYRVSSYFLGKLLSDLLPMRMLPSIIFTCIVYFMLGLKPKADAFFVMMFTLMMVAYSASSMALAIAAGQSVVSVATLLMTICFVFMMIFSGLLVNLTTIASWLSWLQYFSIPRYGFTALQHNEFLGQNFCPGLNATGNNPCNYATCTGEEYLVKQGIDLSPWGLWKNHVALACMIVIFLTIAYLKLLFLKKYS
In short: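 MDCK II BCRP cells, about 45,000/well in KHB, preincubated with compound for 20 min at 37 °C, 5% CO2. Pheophorbide A added (5 µM solution), then 120 min to steady state. Flow cytometry: excitation 488 nm, emission >670 nm (FL3); GFP in FL1. IC50 from 4-parameter logistic fit; duplicates.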

[2] = target: ATP-dependent translocase ABCB1 (Homo sapiens, UniProt P08183); test: Inhibition of ABCB1 in human A2780/ADR cells incubated for 30 mins measured up to 3600 secs with time intervals of 60 secs by calcein accumulation assay; type: cell-based
ATP-dependent translocase ABCB1, sequence (P08183 whole entry): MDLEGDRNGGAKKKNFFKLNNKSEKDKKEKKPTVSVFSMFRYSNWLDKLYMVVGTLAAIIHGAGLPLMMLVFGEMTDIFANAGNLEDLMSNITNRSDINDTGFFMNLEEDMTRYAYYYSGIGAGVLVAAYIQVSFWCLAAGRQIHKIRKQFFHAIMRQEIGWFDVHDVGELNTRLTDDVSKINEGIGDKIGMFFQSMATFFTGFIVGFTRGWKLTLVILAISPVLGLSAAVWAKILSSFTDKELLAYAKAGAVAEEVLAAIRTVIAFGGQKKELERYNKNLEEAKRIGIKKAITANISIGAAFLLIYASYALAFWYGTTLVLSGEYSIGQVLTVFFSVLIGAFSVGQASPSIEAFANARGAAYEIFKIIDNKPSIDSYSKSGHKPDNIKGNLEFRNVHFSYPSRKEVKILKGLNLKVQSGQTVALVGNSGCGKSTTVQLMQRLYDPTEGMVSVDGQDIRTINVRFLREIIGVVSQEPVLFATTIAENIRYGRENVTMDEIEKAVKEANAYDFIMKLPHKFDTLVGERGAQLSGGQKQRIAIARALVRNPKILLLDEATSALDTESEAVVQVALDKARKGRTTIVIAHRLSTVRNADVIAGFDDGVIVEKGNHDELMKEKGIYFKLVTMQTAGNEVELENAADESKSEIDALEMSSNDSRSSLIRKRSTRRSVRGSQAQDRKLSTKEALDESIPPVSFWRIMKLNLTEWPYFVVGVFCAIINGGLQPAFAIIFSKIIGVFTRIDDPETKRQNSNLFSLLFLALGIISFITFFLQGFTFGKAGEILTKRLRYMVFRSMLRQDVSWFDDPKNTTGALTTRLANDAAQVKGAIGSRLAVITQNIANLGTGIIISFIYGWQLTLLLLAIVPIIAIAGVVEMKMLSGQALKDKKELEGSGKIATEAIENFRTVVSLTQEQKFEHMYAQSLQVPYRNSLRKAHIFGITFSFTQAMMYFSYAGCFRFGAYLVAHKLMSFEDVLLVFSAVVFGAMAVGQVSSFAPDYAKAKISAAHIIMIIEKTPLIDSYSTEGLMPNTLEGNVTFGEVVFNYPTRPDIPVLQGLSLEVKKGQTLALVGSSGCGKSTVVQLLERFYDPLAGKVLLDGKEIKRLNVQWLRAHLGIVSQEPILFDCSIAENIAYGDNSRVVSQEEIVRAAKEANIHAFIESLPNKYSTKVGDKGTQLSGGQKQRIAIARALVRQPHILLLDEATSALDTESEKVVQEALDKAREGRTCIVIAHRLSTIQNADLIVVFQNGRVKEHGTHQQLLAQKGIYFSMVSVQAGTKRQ

[3] = target: ABCB1 (P-glycoprotein) (Homo sapiens, UniProt P08183); test: Inhibition of ABCB1 in human A2780/ADR cells at 10 uM incubated for 30 mins measured up to 3600 secs with time intervals of 60 secs by calcein accumulation assay relative to cyclosporine A; type: cell-based; details: probe calcein, read-out: Imax
ABCB1 (P-glycoprotein) (Homo sapiens, UniProt P08183), sequence (P08183 whole entry): as above
In short: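 A2780adr cells, about 30,000/well, preincubated with compound for 30 min. Calcein AM then added (1.25 µM solution); fluorescence (ex 485/em 520 nm) read every 60 s to 3600 s at 37 °C. […] IC50 by four-parameter logistic fit, variable slope.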

[4] = Cytotoxicity against MDCK2 cells assessed as reduction in cell viability after 72 hrs by MTT assay; type: cell-based, Canis lupus familiaris, MDCK-II; details: dog
In short: (§1)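 Seeding 3 x 10³ cells/well, 6 h attachment at 37 °C, 5% CO2, then compound for 72 h. Controls: 10% DMSO (positive), medium (negative). MTT 5 mg/ml stock for 1 h; formazan in DMSO; A570, background 690 nm. Normalized to control; GI50 from variable-slope sigmoidal fit.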

[5] = Cytotoxicity against MDCK2 cells expressing human C-terminal GFP-tagged ABCG2 assessed as reduction in cell viability after 72 hrs by MTT assay; type: ADME, cell-based, Canis lupus familiaris, MDCK-II; details: dog; in short: as §1
[6] = system: ABCG2; test: Therapeutic ratio of GI50 for MDCK2 cells expressing human C-terminal GFP-tagged ABCG2 to IC50 for human C-terminal GFP-tagged ABCG2 expressed in MDCK2 cells; type: ADME, cell-based; details: dog, read-out: TI
In short: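 Ratio of GI50 from a 72 h MTT assay in MDCK II BCRP cells to IC50 from the pheophorbide A assay in the same cells.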

[7] = Cytotoxicity against human A2780/ADR cells overexpressing ABCB1 assessed as reduction in cell viability after 72 hrs by MTT assay; type: ADME, cell-based
In short: (§2)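 MTT assay in A2780 and ABCB1-overexpressing doxorubicin-resistant A2780adr cells; A2780adr given 1 μM doxorubicin for one passage every 10 passages. 8 x 10³ cells/well, 6 h attachment, 72 h compound exposure at 37 °C, 5% CO2. MTT 1 h, DMSO solubilization, A570 with 690 nm background. Normalized data; GI50 by variable-Hill-slope sigmoidal regression.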

[8] = Cytotoxicity against human A2780 cells assessed as reduction in cell viability after 72 hrs by MTT assay; type: cell-based; in short: as §2
[9] = system: ABCB1 (P-glycoprotein); test: Therapeutic ratio of GI50 for human A2780/ADR cells overexpressing ABCB1 to IC50 for ABCB1 in human A2780/ADR cells; type: ADME, cell-based; details: read-out: TI
[10] = target: T1, Broad substrate specificity ATP-binding cassette transporter ABCG2; test: Inhibition of vanadate-sensitive ATPase activity of recombinant human ABCG2 expressed in baculovirus infected Sf9 cell membrane assessed as decrease in inorganic phosphate production at 1 uM after 20 mins by colorimetry; details: sf9, 20 min
In short: (§3)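 Sf9 membranes from cells infected with baculovirus carrying human wild-type ABCG2, cholesterol-loaded; protein by BCA. Buffer: 40 mM MOPS-Tris pH 7.0, 50 mM KCl, 2 mM DTT, 500 µM EGTA-Tris, 5 mM azide, 1 mM ouabain, 10 µg protein. Reaction started with 3.3 mM MgATP, 20 min at 37 °C. Basal activity with 1 mM orthovanadate; 1 µM quercetin and 1 µM Ko143 as references. Pi by molybdate/ascorbate at 880 nm against K2HPO4 standard; triplicates.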

[11] = system: MDCK-II; test: Potentiation of SN-38-induced cytotoxicity in MDCK2 cells assessed as decrease in cell viability at 0.01 to 0.1 uM after 72 hrs by MTT assay; type: functional, cell-based; details: Canis lupus familiaris
In short: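 SN-38 dose-response curves in MDCK II BCRP cells (canine kidney line stably transfected with human ABCG2 C-terminally fused to GFP) and parental MDCK II wild-type cells. Modulator was present at a final 0.01 or 0.1 µM. Cells were seeded at 3 x 10³ per well, attached 6 h, then exposed 72 h. MTT was read at 570 nm minus 690 nm. Data were normalized and fitted with variable-slope sigmoidal regression.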

[12] = Cytotoxicity against MDCK2 cells expressing human C-terminal GFP-tagged ABCG2 assessed as reduction in cell viability at 10 uM after 72 hrs by MTT assay; type: ADME, cell-based, Canis lupus familiaris; details: dog, mdck-ii
[13] = Cytotoxicity against MDCK2 cells assessed as reduction in cell viability at 10 uM after 72 hrs by MTT assay; type: cell-based, Canis lupus familiaris; details: dog, mdck-ii
[14] = system: MCF7; test: Drug uptake in human MCF7 cells at 10 uM after 2 hrs by confocal laser scanning microscopic analysis; type: ADME, cell-based; details: mcf7, 2 h
In short: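 Parental MCF-7 cells, 1 x 10^5 seeded in dishes for 48 h to 50-60% confluence, then exposed to 10 µM compound for 2 h. Supernatant replaced with KHB; confocal imaging at 37 °C, excitation 405 nm, emission 425-475 nm.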

[15] = target: T1, Broad substrate specificity ATP-binding cassette transporter ABCG2; test: Inhibition of ABCG2 in human MCF7/MX cells assessed as intracellular pheophorbide A accumulation at 10 uM after 2 hrs by confocal laser scanning microscopic analysis; type: cell-based
In short: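 MCF-7 MX cells (ABCG2-overexpressing; 0.1 µM mitoxantrone every 10 passages) incubated with pheophorbide A together with compound for 2 h. Imaged by confocal laser scanning microscopy at 37 °C after replacing the medium with KHB.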

[16] = system: MCF7; test: Drug uptake in human MCF7 cells up to 60 mins by fluorescence spectroscopic analysis; type: ADME, cell-based; details: mcf7, 1 h
In short: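 Parental MCF-7 cells, 1 x 10^6 per 4.5 ml KHB, incubated with compound for varying times […]. After a KHB wash, intracellular fluorescence was read in a fluorescence spectrometer.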

[17] = target: T1, Broad substrate specificity ATP-binding cassette transporter ABCG2; test: Inhibition of vanadate-sensitive ATPase activity of recombinant human ABCG2 expressed in baculovirus infected Sf9 cell membrane assessed as decrease in inorganic phosphate production up to 1 uM after 20 mins by colorimetry; details: sf9, 20 min; in short: as §3
[18] = target: T1, Broad substrate specificity ATP-binding cassette transporter ABCG2; test: Induction of vanadate-sensitive ATPase activity of recombinant human ABCG2 expressed in baculovirus infected Sf9 cell membrane assessed as increase in inorganic phosphate production at >1 uM after 20 mins by colorimetry; details: sf9, 20 min; in short: as §3

SMILES	IC50 [1]	IC50 [2]	GI50 at 72 h [4]	GI50 at 72 h [5]	selectivity ratio [6]	other results
COc1ccc(/C=C/C(=O)c2cccc(Nc3nc(-c4ccc(OC)c(OC)c4)nc4ccccc34)c2)cc1	210 nM	1.29 µM	10.3 µM	13.1 µM	62	inhibition at 30 min, 10 µM [3]: 70%; GI50 at 72 h [7]: 3250 nM; GI50 at 72 h [8]: 4390 nM; selectivity ratio [9]: 3
COc1ccc(/C=C/C(=O)c2ccc(Nc3nc(-c4ccc(OC)c(OC)c4)nc4ccccc34)cc2)cc1	3130 nM	–	–	–	–	–
COc1ccc(/C=C/C(=O)c2cccc(Nc3nc(-c4ccc(OC)c(OC)c4)nc4ccccc34)c2)cc1OC	600 nM	0.48 µM	12.6 µM	10.9 µM	18	inhibition at 30 min, 10 µM [3]: 76%; GI50 at 72 h [7]: 1710 nM; GI50 at 72 h [8]: 1980 nM; selectivity ratio [9]: 4
COc1ccc(/C=C/C(=O)c2cccc(Nc3ncnc4cc(OC)c(OC)cc34)c2)cc1	320 nM	4.15 µM	16.9 µM	12.7 µM	40	inhibition (INH) [10]: Active
COc1ccc2c3c([nH]c2c1)[C@H](CC(C)C)N1C(=O)[C@H](CCC(=O)OC(C)(C)C)NC(=O)[C@@H]1C3	–	–	10.9 µM	11.1 µM	–	Activity [11]: Active
COc1ccc(/C=C/C(=O)c2cccc(Nc3ncnc4ccccc34)c2)cc1	890 nM	7.08 µM	–	–	–	–
COc1ccc(/C=C/C(=O)c2ccc(Nc3nc(-c4ccccc4)nc4ccccc34)cc2)cc1OC	290 nM	18.8 µM	3.46 µM	4.8 µM	17	Activity [12]: Toxic; Activity [13]: Toxic
COc1ccc(/C=C/C(=O)c2ccc(Nc3ncnc4cc(OC)c(OC)cc34)cc2)cc1OC	1230 nM	–	–	–	–	inhibition (INH) [10]: Active
COc1ccc(/C=C/C(=O)c2cccc(Nc3nc(-c4ccccc4)nc4ccccc34)c2)cc1	970 nM	–	–	–	–	–
COc1ccc(/C=C/C(=O)c2cccc(Nc3ncnc4ccccc34)c2)cc1OC	1300 nM	0.42 µM	3.42 µM	5.14 µM	4	inhibition at 30 min, 10 µM [3]: 66%; GI50 at 72 h [7]: 700 nM; GI50 at 72 h [8]: 650 nM; selectivity ratio [9]: 2
COc1cccc(/C=C/C(=O)c2ccc(Nc3nc(-c4ccc(OC)c(OC)c4)nc4ccccc34)cc2)c1	360 nM	14.6 µM	–	–	–	–
COc1ccc(/C=C/C(=O)c2ccc(Nc3ncnc4ccccc34)cc2)cc1OC	840 nM	2.34 µM	–	–	–	inhibition at 30 min, 10 µM [3]: 61%; Drug uptake [14]: Active; inhibition (INH) [15]: Active; Drug uptake [16]: Active
COc1cccc(/C=C/C(=O)c2ccc(Nc3ncnc4cc(OC)c(OC)cc34)cc2)c1	390 nM	7.55 µM	–	–	–	inhibition (INH) [10]: Active; inhibition (INH) [17]: Active; Activity [18]: Not Active
COc1cccc(/C=C/C(=O)c2ccc(Nc3ncnc4ccccc34)cc2)c1	680 nM	5.57 µM	–	–	–	Activity [12]: Toxic; Activity [13]: Toxic
COc1ccc(-c2nc(Nc3ccc(C(=O)/C=C/c4ccccc4)cc3)c3ccccc3n2)cc1OC	1090 nM	–	–	–	–	–
COc1ccc(/C=C/C(=O)c2ccc(Nc3nc(-c4ccccc4)nc4ccccc34)cc2)cc1	3550 nM	–	–	–	–	–
COc1ccc(/C=C/C(=O)c2cccc(Nc3nc(-c4ccccc4)nc4ccccc34)c2)cc1OC	460 nM	–	–	–	–	–
COc1cccc(/C=C/C(=O)c2cccc(Nc3nc(-c4ccc(OC)c(OC)c4)nc4ccccc34)c2)c1	310 nM	8.24 µM	65.5 µM	84.7 µM	273	–
O=C(/C=C/c1ccccc1)c1ccc(Nc2nc(-c3ccccc3)nc3ccccc23)cc1	920 nM	–	–	–	–	–
COc1ccc(/C=C/C(=O)c2cccc(Nc3ncnc4cc(OC)c(OC)cc34)c2)cc1OC	1710 nM	0.86 µM	6.14 µM	11.5 µM	7	inhibition (INH) [10]: Active; inhibition at 30 min, 10 µM [3]: 68%; GI50 at 72 h [7]: 1500 nM; GI50 at 72 h [8]: 1350 nM; selectivity ratio [9]: 2
COc1cccc(/C=C/C(=O)c2ccc(Nc3nc(-c4ccccc4)nc4ccccc34)cc2)c1	880 nM	32.1 µM	–	–	–	Activity [12]: Toxic; Activity [13]: Toxic
COc1cccc(/C=C/C(=O)c2cccc(Nc3nc(-c4ccccc4)nc4ccccc34)c2)c1	680 nM	–	–	–	–	Activity [12]: Toxic; Activity [13]: Toxic
